ChEMBL document CHEMBL1132408, “Novel lipoamino acid- and liposaccharide-based system for peptide delivery: application for oral administration of tumor-selective somatostatin analogues” (J Med Chem, 1999)

Assays:
Assay type in all cases: functional, Homo sapiens
A2058 = test: The compound was tested in vitro for antiproliferative activity against A2058 tumor cell lines; set-up: concentration or dose not given beside the values
Method in brief: (§1)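 Human tumor cell lines were exposed to the conjugates for 24 h at 50 µg/mL. Surviving cells converted the tetrazolium salt MTT to formazan, and OD was read at 570 nm. Values are percent inhibition relative to untreated cells (0%), given as the mean ± SD of at least three parallels. The methods also list 20, 50 and 100 µg/mL and 24 or 48 h exposures.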

A-431 [1] = test: (§2) The compound was tested in vitro for antiproliferative activity against A431 tumor cell lines; set-up: concentration or dose not given beside the values; method in brief: as §1
Faza 967 cell clone 2/T1 = test: The compound was tested in vitro for antiproliferative activity against Faza 967 clone2/T1 tumor cell lines; set-up: concentration or dose not given beside the values
HT-29 = test: The compound was tested in vitro for antiproliferative activity against HT-29 tumor cell lines; set-up: concentration or dose not given beside the values; method in brief: as §1
Faza 967 clone 2 = test: The compound was tested in vitro for antiproliferative activity against Faza 967 clone2 tumor cell lines; set-up: concentration or dose not given beside the values
PC-3 = test: The compound was tested in vitro for antiproliferative activity against PC3 tumor cell lines; method in brief: as §1
SW-620 = test: The compound was tested in vitro for antiproliferative activity against […] tumor cell lines; method in brief: as §1
A-431 [2] = test: as §2; method in brief: as §1

CCCCCCCCC(NC(=O)[C@@H](NC(=O)[C@H](CSCNC(C)=O)NC(=O)[C@H](CCCCN)NC(=O)[C@@H](Cc1c[nH]c2ccccc12)NC(=O)[C@@H](NC(=O)[C@H](CSCNC(C)=O)NC(=O)[C@H](N)Cc1ccccc1)c1ccc(O)cc1)[C@@H](C)O)C(=O)NCC(=O)O (some centres not stated)
Inhibition (A2058): 97%
Inhibition (A-431 [1]): 76%
Inhibition (Faza 967 cell clone 2/T1): 90%
Inhibition (HT-29): 93%
Inhibition (Faza 967 clone 2): 92%

CCCCCCCCC(N)C(=O)N[C@H](Cc1ccccc1)C(=O)N[C@H]1CSSC[C@@H](C(=O)N[C@H](C(N)=O)[C@@H](C)O)NC(=O)[C@H](CCCCN)NC(=O)[C@@H](Cc2c[nH]c3ccccc23)NC(=O)[C@H](c2ccc(O)cc2)NC1=O (some centres not stated)
Inhibition (PC-3): 42%
Inhibition (SW-620): 95%

CCCCCCCCCCCCCCCCC(N)C(=O)N[C@H](Cc1ccccc1)C(=O)N[C@@H](CSCNC(C)=O)C(=O)N[C@H](C(=O)N[C@H](Cc1c[nH]c2ccccc12)C(=O)N[C@@H](CCCCN)C(=O)N[C@@H](CSCNC(C)=O)C(=O)N[C@H](C(N)=O)[C@@H](C)O)c1ccc(O)cc1 (some centres not stated)
Inhibition (A2058): 60%
Inhibition (A-431 [1]): 83%
Inhibition (Faza 967 cell clone 2/T1): 88%
Inhibition (HT-29): 20%
Inhibition (Faza 967 clone 2): 93%

CCCCCCCCCCC(N)C(=O)N[C@H](Cc1ccccc1)C(=O)N[C@H]1CSSC[C@@H](C(=O)N[C@H](C(N)=O)[C@@H](C)O)NC(=O)[C@H](CCCCN)NC(=O)[C@@H](Cc2c[nH]c3ccccc23)NC(=O)[C@H](c2ccc(O)cc2)NC1=O (some centres not stated)
Inhibition (PC-3): 5%
Inhibition (SW-620): 65%

CCCCCCCCCCC(N)C(=O)NCC(=O)NCC(=O)N[C@H](Cc1ccccc1)C(=O)N[C@H]1CSSC[C@@H](C(=O)N[C@H](C(N)=O)[C@@H](C)O)NC(=O)[C@H](CCCCN)NC(=O)[C@@H](Cc2c[nH]c3ccccc23)NC(=O)[C@H](c2ccc(O)cc2)NC1=O (some centres not stated)
Inhibition (A2058): 35%
Inhibition (A-431 [1]): 48%
Inhibition (Faza 967 cell clone 2/T1): 43%
Inhibition (HT-29): 50%
Inhibition (Faza 967 clone 2): 33%

CC(=O)NCSC[C@H](NC(=O)[C@H](N)Cc1ccccc1)C(=O)N[C@H](C(=O)N[C@H](Cc1c[nH]c2ccccc12)C(=O)N[C@@H](CCCCN)C(=O)N[C@@H](CSCNC(C)=O)C(=O)N[C@H](C(N)=O)[C@@H](C)O)c1ccc(O)cc1
Inhibition (A2058): 30%
Inhibition (A-431 [1]): 34%
Inhibition (Faza 967 cell clone 2/T1): 0%
Inhibition (HT-29): 80%
Inhibition (Faza 967 clone 2): 10%

CCCCCCCCCCCCC(NC(=O)CCC(=O)NC1OC(O)C(O)C(O)C1O)C(=O)N[C@H](Cc1ccccc1)C(=O)N[C@H]1CSSC[C@@H](C(=O)N[C@H](C(N)=O)[C@@H](C)O)NC(=O)[C@H](CCCCN)NC(=O)[C@@H](Cc2c[nH]c3ccccc23)NC(=O)[C@H](c2ccc(O)cc2)NC1=O (some centres not stated)
Inhibition (A2058): 100%
Inhibition (HT-29): 30%
Inhibition (PC-3): 55%

CCCCCCCCCCCCC(N[C@H](Cc1ccccc1)C(=O)N[C@@H](CSCNC(C)=O)C(=O)N[C@H](C(=O)N[C@H](Cc1c[nH]c2ccccc12)C(=O)N[C@@H](CCCCN)C(=O)N[C@@H](CSCNC(C)=O)C(=O)N[C@H](C(N)=O)[C@@H](C)O)c1ccc(O)cc1)C(=O)NC1OC(O)C(O)C(O)C1O (some centres not stated)
Inhibition (A2058): 62%
Inhibition (A-431 [1]): 32%
Inhibition (Faza 967 cell clone 2/T1): 50%
Inhibition (HT-29): 39%
Inhibition (Faza 967 clone 2): 61%

CCCCCCCCC(N)C(=O)NC(CCCCCCCC)C(=O)N[C@H](Cc1ccccc1)C(=O)N[C@@H](CSCNC(C)=O)C(=O)N[C@H](C(=O)N[C@H](Cc1c[nH]c2ccccc12)C(=O)N[C@@H](CCCCN)C(=O)N[C@@H](CSCNC(C)=O)C(=O)N[C@H](C(N)=O)[C@@H](C)O)c1ccc(O)cc1 (some centres not stated)
Inhibition (A2058): 68%
Inhibition (Faza 967 cell clone 2/T1): 95%
Inhibition (HT-29): 60%
Inhibition (Faza 967 clone 2): 96%

CCCCCCCCCCCCCCCCCCC(N)C(=O)N[C@H](Cc1ccccc1)C(=O)N[C@@H](CSCNC(C)=O)C(=O)N[C@H](C(=O)N[C@H](Cc1c[nH]c2ccccc12)C(=O)N[C@@H](CCCCN)C(=O)N[C@@H](CSCNC(C)=O)C(=O)N[C@H](C(N)=O)[C@@H](C)O)c1ccc(O)cc1 (some centres not stated)
Inhibition (A2058): 34%
Inhibition (Faza 967 cell clone 2/T1): 87%
Inhibition (HT-29): 50%
Inhibition (Faza 967 clone 2): 71%

CCCCCCCCCCCCC(N)C(=O)N[C@H](Cc1ccccc1)C(=O)N[C@@H](CSCNC(C)=O)C(=O)N[C@H](C(=O)N[C@H](Cc1c[nH]c2ccccc12)C(=O)N[C@@H](CCCCN)C(=O)N[C@@H](CSCNC(C)=O)C(=O)N[C@H](C(=O)NC1OC(C(N)=O)C(O)C(O)C1O)[C@@H](C)O)c1ccc(O)cc1 (some centres not stated)
Inhibition (A2058): 2%
Inhibition (A-431 [1]): 10%
Inhibition (Faza 967 cell clone 2/T1): 17%
Inhibition (HT-29): 18%
Inhibition (Faza 967 clone 2): 23%

CCCCCCCCCCC(N)C(=O)N[C@H](Cc1ccccc1)C(=O)N[C@@H](CSCNC(C)=O)C(=O)N[C@H](C(=O)N[C@H](Cc1c[nH]c2ccccc12)C(=O)N[C@@H](CCCCN)C(=O)N[C@@H](CSCNC(C)=O)C(=O)N[C@H](C(=O)NC1OC(C(N)=O)C(O)C(O)C1O)[C@@H](C)O)c1ccc(O)cc1 (some centres not stated)
Inhibition (A2058): 80%
Inhibition (A-431 [1]): 50%
Inhibition (Faza 967 cell clone 2/T1): 29%
Inhibition (HT-29): 36%
Inhibition (Faza 967 clone 2): 19%

CC(=O)NCSC[C@H](NC(=O)[C@H](N)Cc1ccccc1)C(=O)N[C@H](C(=O)N[C@H](Cc1c[nH]c2ccccc12)C(=O)N[C@@H](CCCCN)C(=O)N[C@@H](CSCNC(C)=O)C(=O)N[C@H](C(=O)NC1OC(C(N)=O)C(O)C(O)C1O)[C@@H](C)O)c1ccc(O)cc1 (some centres not stated)
Inhibition (A2058): 88%
Inhibition (A-431 [1]): 90%
Inhibition (Faza 967 cell clone 2/T1): 90%
Inhibition (HT-29): 85%
Inhibition (Faza 967 clone 2): 93%

C[C@@H](O)[C@H](NC(=O)C1CSSCC(NC(=O)[C@H](N)Cc2ccccc2)C(=O)N[C@@H](c2ccc(O)cc2)C(=O)NC(Cc2c[nH]c3ccccc23)C(=O)N[C@@H](CCCCN)C(=O)N1)C(N)=O (single isomer, unassigned)
Inhibition (A2058): 96%
Inhibition (Faza 967 cell clone 2/T1): 100%
Inhibition (A-431 [2]): 100%
Inhibition (HT-29): 76%
Inhibition (PC-3): 90%
Inhibition (SW-620): 90%
Inhibition (Faza 967 clone 2): 100%
